Source: ChEMBL document CHEMBL4513216, “Probing the Open Global Health Chemical Diversity Library for Multistage-Active Starting Points for Next-Generation Antimalarials” (ACS Infect Dis, 2020)

test: Toxicity liver stage against HepG2, at 10uM; assay type: cell-based; design: test concentration 10 uM, cell line HepG2-A16-CD81EGFP; conditions: human, HepG2-A16-CD81EGFP cells; read-out: INHIBITION
How it was run: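 Uninfected HepG2-A16-CD81EGFP cells, 3 × 10^3 per well, 1536-well, plated on prespotted compound at 10 μM final, parasite-free screening media added to match infected plates; puromycin 10 μM positive, DMSO 0.5% negative; run in parallel with 48 h PbLuc assay at 37 °C, 5% CO2; viability by CellTiter-Glo luminescence, normalized to controls.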

Row | Structure (SMILES) | cytotoxicity at 10 µM [%]
1 | Cc1ccc(S(=O)(=O)N2CCN(C)c3ccncc32)cc1F | 9.21
2 | O=C(NCCN1CCCC(CO)C1)c1ccc2scnc2c1 (stereo not drawn) | 8.61
3 | CC(=O)Nc1nc2c(s1)C1(CCN(C)CC1)Nc1ccccc1S2 | -14.5
4 | Cc1nn(C2CCS(=O)(=O)C2)c(O)c1Cc1ccc(Br)cc1 (stereo not drawn) | -41.6
5 | CC(C)OCCS(=O)(=O)N1CCN(Cc2cccn2C)CC1 | -17.3
6 | O=C(NCCCn1cccn1)N1CCCC1c1cccs1 (stereo not drawn) | -2.39
7 | Cc1c(C2SCC(=O)Nc3c2c(O)nn3C2CCCCC2)cnn1C (stereo not drawn) | 0.618
8 | CN1CCOC(CNCc2coc(-c3cccs3)n2)C1 (stereo not drawn) | -3.71
9 | O=C(COc1ccc2c(c1)CCC2)NCc1ccco1 | 2.98
10 | COCC1CN(CC2CCOCC2)Cc2cn(CC3CCCC3)nc21 (stereo not drawn) | 5.19
11 | CCn1nnc(NCc2ccccc2OCc2ccc(Cl)cc2)n1 | -0.139
12 | COCCNC(=O)NC(c1ccccc1)c1ccccc1OC (stereo not drawn) | -0.238
13 | Cc1cc(C)n(CC(C)NC(=O)NCc2c(C)cc(C)[nH]c2=O)n1 (stereo not drawn) | -6.58
14 | O=C(CCCc1cn[nH]c1)N1C[C@@H](CN2CCOCC2)[C@@H](CO)C1 | -15.8
15 | NCCc1nc(N[C@@H](CO)c2ccccc2)c2ccccc2n1 | 9.24
16 | Cc1csc(N2CCN(Cc3cnc4c(c3)c(C)nn4C)CC2)n1 | -0.54
17 | Cc1ccc(CCNc2ncc(C)c(-c3ccnn3C)n2)s1 | 9.68
18 | N#Cc1ccc(CN2CCCC(Cn3cncn3)C2)c(F)c1 (stereo not drawn) | 0.762
19 | CNC(=O)NC(=O)CCN1CCCC1c1nc(C2CCCCC2)co1 (stereo not drawn) | 5.44
20 | CC(C)Oc1cccc(CC(=O)N(CC(N)=O)C2CCCC2)c1 | -2.09
21 | O=C(C1CCCN(Cc2cccnc2)C1)N1CCc2sccc2C1 (stereo not drawn) | 7.99
22 | CNc1ncc(C(=O)N2CCOC(C(=O)N3CCCCCC3)C2)cn1 (stereo not drawn) | -8.29
23 | CCOC(=O)c1cnn(-c2cc(Oc3cccc(C)c3)ncn2)c1N | 16.9

Row | Structure (SMILES) | cytotoxicity at 10 µM [%]
24 | Cc1cc(C)n(CC2CCCCN2CC(=O)NC2CCOCC2)n1 (stereo not drawn) | -9.01
25 | CC(=O)N1CCC(c2cncc(Cl)n2)CC1 | 3.8
26 | COCCOCC(=O)N1CCC(c2ccccc2F)C1 (stereo not drawn) | -6.45
27 | C[C@H]1CN2C[C@H](O)CC2CN1Cc1ccc2nccnc2c1 (stereo partly drawn) | -1.23
28 | CCn1cnnc1C1CCN(C(=O)c2ccc3ccccc3n2)CC1 | 6.13
29 | Cn1c(C(F)(F)F)nn(CCNC(=O)c2ccccn2)c1=O | -1.4
30 | Cc1cc(NC(=O)NCC(c2ccccc2)N2CCOCC2)n(C)n1 (stereo not drawn) | -11
31 | COc1ccnc(NC(Cc2ccccc2)C(N)=O)n1 (stereo not drawn) | 20.7
32 | CCN(CC)CC1CN(Cc2nccs2)Cc2nccn2C1 (stereo not drawn) | 1.13
33 | COC[C@@]12CCC[C@@H]1CN(C(=O)N1CCCC1)C2 | 7.9
34 | CC(C)c1nc(-c2cc(C(=O)NCCCO)c3ccccn23)cs1 | 9.7
35 | CCC(C)NC(=O)c1cc(Br)c2c(c1)OCCO2 (stereo not drawn) | -14.3
36 | CCOCCC1(CNC(=O)c2ccncc2Cl)CCC1 | 5.38
37 | CCNCCOc1ccc(-c2cc(N)nc3[nH]ccc23)cc1 | 24.3
38 | CCCN1CCc2nc(SCc3ccccc3)[nH]c(=O)c2C1 | 0.279
39 | COc1c(C2CCCN2C(=O)c2cc(C3CC3)on2)c(C)nn1C (stereo not drawn) | -2.87
40 | Cn1ncc2c(N3CCN(CCC(N)=O)CC3)nc(C3CCCC3)nc21 | -2.45
41 | c1ccc(-c2nc(CN3CCCC3Cn3cncn3)co2)cc1 (stereo not drawn) | -1.99
42 | COCc1cc(N2CCOCC2)n2nccc2n1 | -1.98
43 | COc1ccc(OC2CCN(c3ccncc3)CC2)cc1 | 2.1
44 | O=C(NCC1CCCO1)c1nc2c(s1)CCCN2c1ncccn1 (stereo not drawn) | -5.17
45 | O=C(O)[C@]12CCCN(Cc3ccncc3)C[C@H]1CN(c1ncccn1)C2 | 2.59
46 | Cc1nn(C)c(C)c1C1CCCN1CC(=O)Nc1ccncc1 (stereo not drawn) | -5.53

Row | Structure (SMILES) | cytotoxicity at 10 µM [%]
47 | Cc1nc(N2CCOCC2)nc2c1COCC21CCN(CC(C)C)C1 (stereo not drawn) | -128
48 | CCNC(=O)N(C)CCCc1n[nH]c(N)c1C#N | 10.3
49 | Cc1nc(CN(Cc2ccccc2)C2CCS(=O)(=O)C2)oc1C (stereo not drawn) | -8.13
50 | CC(=O)N1CCOCC2(CN(Cc3ccc(C)o3)CCO2)C1 (stereo not drawn) | 6.41
51 | c1cc2c(cc1Cn1cc(C3CCOC3)nn1)OCO2 (stereo not drawn) | 3.86
52 | O=C(c1c[nH]c(=O)c(Cl)c1)N1CCc2ccccc2C1 | -11.1
53 | Cc1cc(NC(=O)N(C)C2CCCN(c3ccccc3)C2=O)n(C)n1 (stereo not drawn) | 5.42
54 | CC(C)c1nc(C2CCCN(c3nccc(C(F)(F)F)n3)C2)no1 (stereo not drawn) | 5.83
55 | CC(C)n1nc(CN(C)C)c2c1CN(CC1CC1)CC2 | -3.15
56 | O=C1C(NCc2nnc3n2CCCC3)CCN1c1ccccc1F (stereo not drawn) | -4.92
57 | Cn1cc(-c2ccnc(NCC3CCN(Cc4ccccc4)C3)n2)cn1 (stereo not drawn) | -130
58 | CC(NCc1cc(O)c2cccc(F)c2n1)c1ccc(S(C)(=O)=O)cc1 (stereo not drawn) | 4.03
59 | COc1cccc(-c2cc(C(=O)NCCCC(F)(F)F)[nH]n2)c1 | -13.9
60 | CC(C)c1noc(CN2CCC(c3ccnn3CCO)CC2)n1 | -18.6
61 | CN(Cc1cccc(C(=O)Nc2ccnn2C)c1)CC1(C)COC1 | -5.84
62 | Nc1ncc(CN2CCC(O)(c3ccccc3F)CC2)cn1 | 1
63 | CCC(=O)N1CCN(C(=O)NC2CCc3ccccc3C2)CC1 (stereo not drawn) | -15.9
64 | O=C(c1ccccn1)C1CCCN(c2nccc(CCC(F)(F)F)n2)C1 (stereo not drawn) | -4.27
65 | Cc1ccc(F)cc1S(=O)(=O)Nc1cnc(N2CCCC2)nc1 | 3.91
66 | Fc1ccc(CN2CCCC3(CCN(Cc4ncc[nH]4)C3)C2)cc1F (stereo not drawn) | -12
67 | COc1ccc(C(=O)NCCNC(=O)c2cncnc2C)cc1 | 7.98
68 | Cc1nc2sccn2c1CN(CCCN(C)C)Cc1ccco1 | -0.215
69 | Cc1csc(C2CCCCN2C(=O)c2cc(C)n(C)n2)n1 (stereo not drawn) | -17.9

Row | Structure (SMILES) | cytotoxicity at 10 µM [%]
70 | CN(CCCc1cc(-c2cccc(F)c2)n[nH]1)C(=O)CCn1cncn1 | -132
71 | Cc1ccccc1C1CCCN1Cc1nc2c(cnn2C)c(=O)[nH]1 (stereo not drawn) | -12
72 | Cn1ncc2c(=O)[nH]c(CN3CCCC3CC3CCCCC3)nc21 (stereo not drawn) | -2.41
73 | CNC(=O)c1ccc2c(OC)n(C)nc2c1 | -2.43
74 | Cc1nc(N)ncc1C(=O)N1CCCC1(C)C(=O)N(C)C (stereo not drawn) | 10.2
75 | COc1ccccc1CN(Cc1cccnc1)Cc1nccs1 | -1.53
76 | c1ccc(CN2CCc3ncnc(-c4ccncc4)c3CC2)nc1 | -73.1
77 | CCc1ccc(C(=O)N2CC[C@H](Oc3cccnc3C)[C@@H](O)CC2)cc1 | 8.24
78 | COc1cccc(-c2noc(CN3CCOCC3C)n2)c1 (stereo not drawn) | -11.7
79 | O=C(CN1CCN(c2ncccn2)[C@@H]2CS(=O)(=O)C[C@@H]21)N1CCCCC1 | -6.82
80 | COc1ccc(F)cc1C(C)NC(=O)Cn1ccc(=O)n(C)c1=O (stereo not drawn) | -8.35
81 | CCCNC(=O)C[C@@H]1CCN(C(=O)c2cccnc2)C[C@@H]1CC | -0.171
82 | CN(Cc1ccncc1)C1CC2(CCN(c3ncc(F)cn3)CC2)C1 | 52.4
83 | CC(=O)N1CCOCC(Cc2ccc3c(ccn3C)c2)C1 (stereo not drawn) | 4.3
84 | COC(=O)c1ccc(C)c(N2CCNC2=O)c1 | 9.81
85 | COC(=O)N1CCCC(C(=O)Nc2nc(C)c(SC)s2)C1 (stereo not drawn) | 11.1
86 | CC(C)N1CCCC2(CCN(C(=O)COCC(F)(F)C(F)F)C2)C1=O (stereo not drawn) | 13.1
87 | CCc1noc(-c2cccc(OCC(=O)NC(C)C)c2)n1 | -6.53
88 | COCC(=O)N1CCCCC1c1nc(C)c2c(n1)N(CC1CC1)C(=O)C2 (stereo not drawn) | 10.5
89 | COCC(=O)N1CCC2(CC1)NC(=O)c1ccccc12 | 3.15
90 | CCN(Cc1ccc2c(c1)OCO2)C(=O)Cn1cccnc1=O | -2.27
91 | FC(F)(F)C1CN(Cc2cccc(OCc3ccccn3)c2)CCO1 (stereo not drawn) | 1.48
92 | O=C(Nc1ccc(S(=O)(=O)Nc2c(F)cccc2F)cc1)N1CCCC1 | 5.66

Row | Structure (SMILES) | cytotoxicity at 10 µM [%]
93 | COc1ccc(CC(=O)N2CCCC(Cn3cc(CN)nn3)C2)cc1 (stereo not drawn) | 7.22
94 | O=C(NC1CC1)N(CCc1ccccc1)C1CCOC1 (stereo not drawn) | -1.41
95 | CS(=O)(=O)Cc1cc(F)ccc1NCc1nnsc1Cl | -12.2
96 | O=C(NCc1csc(-c2cccs2)n1)C1NCCc2[nH]cnc21 (stereo not drawn) | -0.798
97 | Cc1ccc(-c2ccc(C(=O)NCC(N)=O)c(F)c2)cc1 | -0.758
98 | Cn1cc(CN2CCC(c3cc(CCO)[nH]n3)C2)cn1 (stereo not drawn) | 3.19
99 | c1cnn(CC2CCCN2Cc2nc(C3CC3)no2)c1 (stereo not drawn) | 1.61
100 | Cc1nn(-c2ccccc2)c2c1c(C(F)F)cc(=O)n2CC(=O)O | 7.73
101 | O=S(=O)(c1cccnc1)N1CCCC1COc1ccccc1 (stereo not drawn) | -9.32
102 | COCCNC(=O)c1cc2c(s1)CCN2S(C)(=O)=O | -5.05
103 | COc1ccc(OC2CCN(C(=O)C(C)Cn3cccn3)CC2)cc1 (stereo not drawn) | 5.43
104 | CN1CC[C@]2(CN(CC3CC3)C[C@H]2c2ccccc2)C1=O | 3.15
105 | Cc1nc(N(C)C)nc2c1COCC21CCN(CC2CC2)C1 (stereo not drawn) | -8.94
106 | O=C(COc1ccccc1NCc1ccc(F)cc1)N1CCOCC1 | -2.82
107 | Cc1noc(C)c1CC(=O)N1CCCC(c2noc(C(C)C)n2)C1 (stereo not drawn) | 1.48
108 | CC(C)(C)c1ccc(S(=O)(=O)CCN2CCNC(=O)CC2)cc1 | -5.41
109 | Fc1cccc(-c2nc(CN3CCCC3Cn3cncn3)co2)c1 (stereo not drawn) | -5.61
110 | Cc1noc(C)c1CN1CCCCC1CCc1ccc(O)cc1 (stereo not drawn) | -2.06
111 | Cn1cnc(S(=O)(=O)NCC2(O)CCc3ccccc3C2)c1 (stereo not drawn) | -4.2
112 | Cc1nc2c(c(N(C)C)n1)CCN(C(=O)c1sccc1S(N)(=O)=O)C2 | -2.29
113 | Cc1nn(CCN2CCSCC2)cc1CNCc1ccccn1 | 2.28
